According to publication PMC11539713 (Malaria Journal, 2024):
Values after ≈ are worked out from the molar mass of the structure shown. Values joined by “and” are separate entries in the source; they are usually repeats but may differ in a detail not shown here. Equal entries are not always repeated. Where two headings read alike, the source gives them in different places.

Assays:
CYP enzymes = test: Enzyme phenotyping with; type: in vitro ADME, human; conditions: for Effect of inhibitor on formation of ART-M in HLMs: ART 1 μM, HLMs 1 mg/mL, 1 mM 1-ABT, 1 μM ketoconazole
CYP3A = conditions: read-out: Inhibition constant Ki of CYP3A; cited from earlier work
[1] = cited from earlier work
PfDd2 [2] = conditions: cited from earlier work
Pf3D7 [3] = conditions: cited from earlier work
Pf3D7 [4] = test: In vitro drug susceptibility, SYBR Green I fluorometric method, Pf3D7; type: cell-based; conditions: Plasmodium falciparum
Method in brief: (§1)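 Synchronous ring-stage P. falciparum culture at final 0.5% parasitaemia and 2% haematocrit, exposed to test compound. Chloroquine served as positive control and 0.1% DMSO as negative control. Growth was read by SYBR Green I fluorescence. MIC50/MIC90 came from nonlinear regression of log-transformed concentrations, averaged over two independent experiments each run in duplicate.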

PfDd2 [5] = test: In vitro drug susceptibility, SYBR Green I fluorometric method, PfDd2; type: cell-based; conditions: Plasmodium falciparum
Method in brief: as §1

[6] = type: in vivo, human; conditions: for fAUC0-t: area under the free plasma concentration–time curve; for fCmax: maximum free plasma concentration
Method in brief: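 Subjects were six healthy non-smoking men, 20–26 y, BMI 20–25 kg/m2. Each received oral test compound 125 mg plus piperaquine 750 mg per dose over two days. Venous blood was drawn 0–48 h, and plasma was stored at −80 °C. Samples were prepared by acetonitrile precipitation with deuterated internal standard and analysed by LC-HRMS. Non-compartmental analysis used observed Cmax/Tmax, AUC0-t by linear trapezoidal rule, and CL/F = dose/AUC0-t.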

[7] = Plasma protein binding by ultrafiltration; type: in vitro ADME; conditions: human, pooled human plasma
[8] = cited from earlier work; remark: listed apart in the source
[9] = Enzyme kinetics of ART metabolism in human liver microsomes; type: in vitro ADME; conditions: HLMs 0.5 mg/mL; for microsomal CLint: CLint,H, Vmax/Km, 15 min
[10] = read-out: Antiplasmodial activity (literature data)

## Nn1nnc2ccccc21 [1-ABT]
CYP enzymes
  Effect of inhibitor on formation of ART-M in HLMs: completely inhibited
CYP enzymes; ART in HLMs
  Effect of inhibitor on formation of trace metabolite isomer M1: inhibited completely

## Clc1ccc2c(N3CCN(CCCN4CCN(c5ccnc6cc(Cl)ccc56)CC4)CC3)ccnc2c1 [piperaquine]
CYP3A
  Ki: 0.68 µM
[1]
  Plasma protein binding: 97.4%

## C[C@H]1[C@@H](O)O[C@@H]2O[C@@]3(C)CC[C@H]4[C@H](C)CC[C@@H]1[C@@]24OO3 [dihydroartemisinin]
PfDd2 [2]
  MIC50: ~ 1.0 nM

## CCN(CC)CCCC(C)Nc1ccnc2cc(Cl)ccc12 (stereo not shown) [CQ, Chloroquine diphosphate]
Pf3D7 [3]
  MIC50 (reported data): 0.005 to 0.04 µM
PfDd2 [2]
  MIC50 (reported data): 0.062 to 0.1354 µM
Pf3D7 [4]
  MIC50: 0.0106 µM
  MIC90: 0.0163 ± 0.0031 µM
PfDd2 [5]
  MIC50: 0.0938 µM

## CC(=O)N1CCN(c2ccc(OCC3COC(Cn4ccnc4)(c4ccc(Cl)cc4Cl)O3)cc2)CC1 (stereo not shown) [ketoconazole]
CYP enzymes
  Effect of inhibitor on formation of ART-M in HLMs: completely inhibited

## C[C@@H]1CC[C@H]2[C@@H](C)C(=O)O[C@@H]3O[C@@]4(C)CC[C@@H]1[C@]32OO4 [ART, Artemisinin]
[6]; Day-1
  fAUC0-t: 155.6 ± 27.6 nmol/L⋅h
  fCmax: 51.8 nM and 51.8 ± 18.0 nM
[6]; Day-2
  fAUC0-t: 113.0 ± 20.1 nmol/L⋅h
  fCmax: 43.1 ± 10.5 nM
[6]; male, human, plasma, oral, CL/F, Day-1, dose/AUC0-t
  CL/F: 11 L/h/kg
[6]; male, human, plasma, oral, Tmax, Day-1
  Tmax: 1 h
[6]; male, human, plasma, oral, t1/2, Day-1
  half-life: 1.7 h
[6]; male, human, plasma, po, Cmax, after the first oral dose, plasma
  Cmax: 0.207 µM
Pf3D7 [3]; [10]
  IC50: 0.01 to 0.03 µM
[7]
  fraction unbound at 0.6 μM: 0.251
PfDd2 [2]; [10]
  IC50: 0.01 to 0.03 µM
[8]
  Bioavailability: ~ 30%
  Elimination half-life t1/2: ~ 2 h
[9]; formation of ART-M
  microsomal CLint: 27.6 µL/min/mg
[9]; substrate depletion
  microsomal CLint: 30.3 µL/min/mg
[9]; Km, substrate depletion
  Km at 15 min: 23.8 µM
Pf3D7 [4]
  MIC50: 0.0101 µM (≈ 2.85 ng/mL)
  MIC90: 0.0139 ± 0.0005 µM (≈ 3.92 ng/mL)
PfDd2 [5]
  MIC50: 0.0204 µM (≈ 5.76 ng/mL)
  MIC90: 0.0384 ± 0.0009 µM (≈ 10.8 ng/mL)
